In assay [1] the target is T1, Neuropeptide Y receptor type 2 (Rattus norvegicus, UniProt Q9ERC0).
T1 sequence (Q9ERC0 whole entry): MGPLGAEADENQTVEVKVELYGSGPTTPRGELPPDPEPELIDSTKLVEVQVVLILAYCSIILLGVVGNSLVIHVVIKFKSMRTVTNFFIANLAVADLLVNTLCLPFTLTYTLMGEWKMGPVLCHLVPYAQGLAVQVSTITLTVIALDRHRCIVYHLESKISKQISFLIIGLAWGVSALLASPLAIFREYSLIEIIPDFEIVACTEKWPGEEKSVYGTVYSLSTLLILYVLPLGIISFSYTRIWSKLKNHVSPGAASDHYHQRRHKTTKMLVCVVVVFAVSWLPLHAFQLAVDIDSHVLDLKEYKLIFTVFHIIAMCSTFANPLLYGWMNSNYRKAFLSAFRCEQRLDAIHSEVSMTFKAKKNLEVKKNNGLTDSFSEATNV
In words: 50% displacement of specifically bound [3H]NPY2 from rat brain membranes. Type of assay: cell membranes, Membrane.

The subject of assay [2] is HEL. In words: (§1) Inhibition of NPY1-induced ([Ca2+]) release in HEL cell was determined at 100 nM. Type of assay: functional, Homo sapiens. Set-up: scale not given: the % may be the effect or the level left. The gist of the method: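 HEL cells loaded with fura-2 and kept in suspension; calcium read as the 340/380 nm ratio. Peptide tested at 100 nM, added 30 s before NPY. Agonist activity expressed as percent of the response to 100 nM NPY. Inhibition measured against the 5 nM NPY response.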

Assay [3] deals with HEL. In words: Inhibition of NPY-induced ([Ca2+]) release in HEL cell was determined. It is filed as functional, cell-based. The following applies: Homo sapiens.
The subject of assay [4] is HEL. Described as §1. It is filed as functional. The following applies: Homo sapiens, read-out: ED50 (the source's name).

For orientation: IC50 means the concentration at which inhibition is half-maximal. H-LIYRLRY-NH2 gave an IC50 in assay [1] of 400 nM. Consider H-YINLITRLY-NH2, for which the IC50 in assay [1] worked out at 2100 nM. Moreover, the Activity in assay [2] is recorded as 0%. The substance H-RHYINLIYRLRY-NH2 yielded an IC50 in assay [1] of 12 nM. In assay [2], this substance gave an Activity of 100%. On to H-YINLITRQRY-NH2, for which the IC50 in assay [1] turned out to be 30000 nM. Moreover, the Activity in assay [2] was 0%. In turn, H-INLIYRLRY-NH2 [listing 1 of 2 here] registered an Activity in assay [2] of 33%. The substance H-INLIYRLRY-NH2 [listing 2 of 2 here] displayed an IC50 in assay [1] of 37 nM. In turn, “H-RHYINLITRQRY-NH2 [listing 1 of 2 here]” showed an Activity in assay [2] of 0%. In the case of “H-RHYINLITRQRY-NH2 [listing 2 of 2 here]”, the IC50 in assay [1] is 1300 nM. Consider H-INPIYRLRY-NH2, for which the IC50 in assay [3] was 9 nM; in assay [1] it was 174 nM.

Substance H-HYINLIYRLRY-NH2 displayed an IC50 in assay [1] of 12 nM. Further, in assay [2], the Activity was 100%. As for H-TRQRY-NH2, the IC50 in assay [1] was over 100000 nM. In assay [3], H-YINPIYRLRY-NH2 [listing 1 of 2 here] registered an IC50 of 100 nM. Turning to H-NLIYRLRY-NH2, in assay [1], the IC50 was determined as 310 nM. H-YINLIYRLRY-NH2: the EC50 in assay [4] was 8.8 nM. The same substance came in with an IC50 in assay [1] of 8 nM. In the case of H-IYRLRY-NH2, the IC50 in assay [1] was 2950 nM. Same read-out and setting: in the case of H-YINPIYRLRY-NH2 [listing 2 of 2 here] it was 44 nM.
